Laboratory results from PMC3047606 (The Journal of General Physiology, 2011).
Where a chain is given by its changes, count along the chain named. Several values for one entry are separate records, joined by “and”; a condition that tells them apart may be missing. Equal entries are not always repeated. Entries after “also recorded” stand apart in the source; their conditions may differ. Where two headings read alike, the source gives them in different places. Marks after values point to notes of the source that are not given here.

What was measured:
[1] = target: T1, native TRPV3 channels (Homo sapiens, UniProt Q8NET8); format: cell-based; details: for activation of membrane currents by TRP channel agonists: bath superfusion, 2-APB 30 µM; for increase of 2-APB-activated TRPV3 whole cell current amplitude: 100 µM ATP, n = 4 cells
T1 sequence (Q8NET8 1-790): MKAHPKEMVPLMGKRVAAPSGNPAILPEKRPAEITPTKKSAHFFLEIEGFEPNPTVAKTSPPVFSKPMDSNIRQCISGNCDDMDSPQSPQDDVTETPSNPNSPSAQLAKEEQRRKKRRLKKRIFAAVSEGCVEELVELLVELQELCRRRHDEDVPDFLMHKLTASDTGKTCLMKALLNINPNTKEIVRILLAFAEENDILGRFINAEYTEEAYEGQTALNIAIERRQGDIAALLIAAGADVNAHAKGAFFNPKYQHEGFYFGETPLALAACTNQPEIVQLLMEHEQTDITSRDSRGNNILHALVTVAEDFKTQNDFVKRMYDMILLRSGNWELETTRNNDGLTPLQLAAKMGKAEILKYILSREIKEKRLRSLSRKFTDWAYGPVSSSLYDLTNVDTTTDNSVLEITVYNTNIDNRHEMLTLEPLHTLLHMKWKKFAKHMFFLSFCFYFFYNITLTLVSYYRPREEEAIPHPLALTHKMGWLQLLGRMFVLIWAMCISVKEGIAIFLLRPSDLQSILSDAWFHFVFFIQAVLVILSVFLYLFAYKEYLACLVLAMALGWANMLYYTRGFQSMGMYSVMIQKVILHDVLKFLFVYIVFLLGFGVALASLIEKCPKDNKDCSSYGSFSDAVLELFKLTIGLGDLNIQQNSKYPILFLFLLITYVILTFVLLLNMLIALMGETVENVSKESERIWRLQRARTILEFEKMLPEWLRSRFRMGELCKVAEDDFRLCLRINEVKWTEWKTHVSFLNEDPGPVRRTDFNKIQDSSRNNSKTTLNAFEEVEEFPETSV
Method in brief: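 Whole-cell voltage clamp of primary human epidermal keratinocytes plated on coverslips and recorded 24–48 h later, at room temperature. Bath was NaCl/KCl/HEPES/glucose/MgCl2/1.8 mM BaCl2, pH 7.4; pipette was Cs-methanesulfonate with ~50 nM free Ca2+, pH 7.3. Voltage steps were run in 30 µM 2-APB, then with 100 µM ATP or vehicle. Tail currents were fitted with Boltzmann functions for V0.5 and VIF; n = 4 cells.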

[2] = target: T2, human TRPV3 (WT) (Homo sapiens, UniProt Q8NET8); format: cell-based
T2 sequence (Q8NET8 1-790): T1 sequence (Q8NET8 1-790)

[3] = target: T3, TRPV3 R696A (Homo sapiens, UniProt Q8NET8, R696A); format: cell-based
T3 sequence (Q8NET8 1-790 R696A): T1 sequence (Q8NET8 1-790) with R696A

[4] = target: T4, WT TRPV3 (Homo sapiens, UniProt Q8NET8); format: biochemical; details: inside-out patches, +80 mV; for effect on NPOPEN of PI-PLC-stimulated TRPV3: 30 µM diC8-phosphatidylinositol phosphate
T4 sequence (Q8NET8 1-790): T1 sequence (Q8NET8 1-790)
Method in brief: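 WT TRPV3 was expressed in HM1 cells by calcium-phosphate transfection and recorded 24–48 h later. Inside-out patches were held at +80 mV in symmetrical NaCl/HEPES/EGTA at pH 7.4. Patches got anti-PI(4,5)P2 mAb (1:200) or 0.5 U/ml PI-PLC for 5 min, or 100 µM OAG for 2 min, by perfusion and then a still bath. diC8-phosphoinositides were added after PI-PLC. NPOPEN was taken before and after; Hill fit over 1–60 µM.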

[5] = target: T3, TRPV3 R696A; format: biochemical; details: 30 µM diC8-PI(4,5)P2, inside-out patches
Method in brief: (§1)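 HM1 cells were calcium-phosphate transfected with the mutant channel, GFP-identified, and used 24–48 h later. Inside-out patches were held at +80 mV at 21–24°C in symmetrical 145 mM NaCl, 5 mM […], 20 mM HEPES, 1 mM EGTA, pH 7.4. Patches received anti-PI(4,5)P2 mAb (1:200) or 0.5 U/ml PI-PLC, then 30 µM diC8-PI(4,5)P2. NPOPEN was measured, n = 3–5 patches.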

[6] = target: T5, TRPV3 K705A (Homo sapiens, UniProt Q8NET8, K705A); format: biochemical; details: 30 µM diC8-PI(4,5)P2, inside-out patches
T5 sequence (Q8NET8 1-790 K705A): T1 sequence (Q8NET8 1-790) with K705A
Method in brief: as §1

Structure (SMILES): NCCOB(c1ccccc1)c1ccccc1 [2-APB, 2-aminoethyoxy diphenylborinate]
- activation of membrane currents by TRP channel agonists ([1]; whole cell): activated small voltage-dependent currents
- increase in 2-APB potency after CCh exposure [2]: approximately fourfold

Structure (SMILES): Nc1ncnc2c1ncn2[C@@H]1O[C@H](COP(=O)(O)OP(=O)(O)OP(=O)(O)O)[C@@H](O)[C@H]1O [ATP]
- increase of 2-APB-activated TRPV3 whole cell current amplitude ([1]; 30 µM 2-APB, +80 mV): 5.6 ± 1.6 fold
- increase of 2-APB-activated TRPV3 whole cell current amplitude ([1]; 30 µM 2-APB, −80 mV): 6.3 ± 1.9 fold
- increase of voltage-independent fraction (VIF) ([1]; after 100 µM ATP, 30 µM 2-APB): 26.7 ± 5.1%
- shift of half-maximal activation (V0.5) ([1]; after 100 µM ATP, 30 µM 2-APB): −61.7 ± 17.8 mV

Structure (SMILES): C[N+](C)(C)CCOC(N)=O.[Cl-] [CCh, carbamylcholine]
- ΔVIF [3]: 21.3%
- Arrhenius slope of temperature-dependent activation [2]: 10.3
- apparent threshold for temperature-dependent activation (Th) [2]: 18.3 ^a °C
- change of thermal coefficient (Q10) by CCh exposure [2]: changed only slightly
- fold change in step current [2]: 31.1 fold and 31.1 ± 7.9 fold
- shift of apparent threshold for thermal activation (Th) [2]: −10 °C

Structure (SMILES): Cc1ccc(C(C)C)cc1O [Carvacrol, carvacrol]
- activation of membrane currents by TRP channel agonists ([1]; whole cell): elicited currents

Structure (SMILES): CCCCCCCC/C=C\CCCCCCCC(=O)OC[C@H](CO)OC(C)=O [OAG, 1-oleoyl-2-acetyl-sn-glycerol]
- effect on TRPV3 channel activity (NPOPEN) ([4]; 100 µM OAG): did not significantly increase; also recorded: failed to significantly elevate NPOPEN

Structure (SMILES): CCCCCCCC(=O)OC[C@H](COP(=O)(O)O[C@@H]1[C@H](O)[C@H](OP(=O)(O)O)[C@@H](O)[C@H](O)[C@H]1O)OC(=O)CCCCCCC [PI(3)P]
- effect on NPOPEN of PI-PLC-stimulated TRPV3 [4]: failed to significantly decrease NPOPEN

Structure (SMILES): CCCCCCCC(=O)OC[C@H](COP(=O)(O)O[C@H]1[C@H](O)[C@@H](OP(=O)(O)O)[C@H](OP(=O)(O)O)[C@@H](OP(=O)(O)O)[C@H]1O)OC(=O)CCCCCCC [PI(3,4,5)P3]
- effect on NPOPEN of PI-PLC-stimulated TRPV3 [4]: failed to significantly decrease NPOPEN

Structure (SMILES): CCCCCCCC(=O)OC[C@H](COP(=O)(O)O[C@@H]1[C@H](O)[C@H](OP(=O)(O)O)[C@@H](O)[C@H](OP(=O)(O)O)[C@H]1O)OC(=O)CCCCCCC [PI(3,5)P2]
- effect on NPOPEN of PI-PLC-stimulated TRPV3 [4]: failed to significantly decrease NPOPEN

Structure (SMILES): CCCCCCCC(=O)OC[C@H](COP(=O)(O)O[C@H]1[C@H](O)[C@@H](O)[C@H](OP(=O)(O)O)[C@@H](O)[C@H]1O)OC(=O)CCCCCCC [PI(4)P]
- effect on NPOPEN of PI-PLC-stimulated TRPV3 [4]: failed to significantly decrease NPOPEN

Structure (SMILES): CCCCCCCC(=O)OC[C@H](COP(=O)(O)O[C@H]1[C@H](O)[C@@H](OP(=O)(O)O)[C@H](O)[C@@H](O)[C@H]1O)OC(=O)CCCCCCC [PI(5)P]
- effect on NPOPEN of PI-PLC-stimulated TRPV3 [4]: failed to significantly decrease NPOPEN

Structure (SMILES): N.N.N.N.N.N.N.N.N.N.N.N.N.N.[Cl-].[Cl-].[Cl-].[Cl-].[Cl-].[Cl-].[O-2].[O-2].[Ru+3].[Ru+3].[Ru+4] [Ruthenium red]
- block of 2-APB-activated current ([1]; whole cell, ruthenium red): eliminated only the inward component

Structure (SMILES): COC[C@H]1OC(=O)c2coc3c2[C@@]1(C)C1=C(C3=O)[C@@H]2CCC(=O)[C@@]2(C)C[C@H]1OC(C)=O [WM, wortmannin]
- current potentiation (fold increase) [2]: 9.6 ± 2.2 fold and 13.2 ± 2.8 fold
- ΔV0.5 [2]: −98.4 ± 18.6 mV
- ΔVIF [2]: 19.7 ± 3.8%

Structure (SMILES): CC12CCC(CC1=O)C2(C)C (stereo not drawn) [camphor]
- activation of membrane currents by TRP channel agonists ([1]; whole cell): elicited currents

Structure (SMILES): CCCCCCCC(=O)OC[C@H](COP(=O)(O)O[C@@H]1[C@H](O)[C@H](O)[C@@H](OP(=O)(O)O)[C@H](OP(=O)(O)O)[C@H]1O)OC(=O)CCCCCCC [diC8-PI(4,5)P2, D-myo-phosphatidylinositol 4,5-bisphosphate C8]
- effect on NPOPEN of PI-PLC-stimulated TRPV3 [4]: nearly maximal inhibitory effect
- effect on channel activity [5]: unaffected; also recorded: insensitive
- effect on channel activity [6]: unaffected; also recorded: insensitive
